KCNK3 inh: human KCNK3 channel inhibition, primary screen. O14649. CHO-KCNK3 thallium flux, FluxOR fluorescence; stronger effect = lower value. B-score at 10 µM. 340,000 compounds, 0.84% hits. AID 602410;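 active = B-score under library mean minus 4 SD, starting fluorescence ratio at most library mean plus 5 SD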;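 note: more negative B-score means stronger inhibition of thallium flux through KCNK3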
Target sequence (O14649 whole entry, looked up): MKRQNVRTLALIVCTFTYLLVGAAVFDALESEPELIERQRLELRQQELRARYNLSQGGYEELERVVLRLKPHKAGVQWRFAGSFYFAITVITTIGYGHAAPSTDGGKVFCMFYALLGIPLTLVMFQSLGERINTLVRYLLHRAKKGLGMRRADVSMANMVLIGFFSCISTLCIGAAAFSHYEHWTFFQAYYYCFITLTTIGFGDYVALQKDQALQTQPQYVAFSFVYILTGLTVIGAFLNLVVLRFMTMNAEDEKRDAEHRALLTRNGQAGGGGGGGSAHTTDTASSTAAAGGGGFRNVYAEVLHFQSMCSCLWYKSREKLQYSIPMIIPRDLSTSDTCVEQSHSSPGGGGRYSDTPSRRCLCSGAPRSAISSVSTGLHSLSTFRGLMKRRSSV
KCNQ1 act: human KCNQ1 channel potentiation or activation; P51787; CHO-K1 KCNQ1, thallium flux FluxOR fluorescence; stronger effect = higher value; B-score at 10 µM; 310,000 compounds, 0.35% hits; AID 2648;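 active = fluorescence ratio B-score, a plate-corrected score, at least three library SD, with initial intensity B-score within 5 SD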
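Schedule – 37 °C overnight plating, 90-min dark dye load, 20-min compound pretreatment · System – stable KCNQ1 CHO-K1 line · Probe or stimulus – thallium- and potassium-containing depolarizing buffer · Measured by – kinetic FluxOR fluorescence, 10 s baseline plus 110 s post-stimulus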
Kir21 inh: inhibitors of mouse Kir2.1 inward-rectifier potassium channel; P35561; B-score at 10 µM; HEK293-Kir2.1, FluxOR thallium flux fluorescence; stronger effect = lower value; 310,000 compounds, 0.85% hits;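 active = fluorescence ratio B-score at or below minus 3 SD of library scores, with starting-brightness B-score within 2 SD, cut at about -4.2 in these data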;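 note: channel flux triggered by added potassium and thallium sulfate stimulus; B-score of peak minus minimum fluorescence over baseline after thallium stimulus; more negative B-score means stronger Kir2.1 block with less thallium influx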
Target sequence (P35561 whole entry, looked up): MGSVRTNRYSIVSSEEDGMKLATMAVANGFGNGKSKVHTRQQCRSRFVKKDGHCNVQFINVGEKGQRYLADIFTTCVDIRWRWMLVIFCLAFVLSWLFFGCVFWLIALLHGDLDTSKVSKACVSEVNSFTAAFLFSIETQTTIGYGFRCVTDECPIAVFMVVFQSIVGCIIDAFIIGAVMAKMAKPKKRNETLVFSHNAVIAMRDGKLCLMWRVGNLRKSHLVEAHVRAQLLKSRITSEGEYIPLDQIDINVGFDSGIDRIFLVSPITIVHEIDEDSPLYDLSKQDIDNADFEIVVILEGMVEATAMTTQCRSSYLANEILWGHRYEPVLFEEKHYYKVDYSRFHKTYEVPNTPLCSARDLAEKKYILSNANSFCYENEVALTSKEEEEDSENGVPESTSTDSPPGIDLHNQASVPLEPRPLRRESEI
KCNQ1 block: inhibitors of human KCNQ1 potassium channel; CHO-K1 KCNQ1, FluxOR thallium flux fluorescence; stronger effect = higher value; 310,000 compounds, 1.3% hits; B-score at 10 µM; AID 2642;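 active = compounds whose thallium flux B-score, printed positive for inhibition, exceeds three library SD while starting fluorescence stays within three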;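 note: channel opened by potassium depolarization with thallium stimulus after 20 min compound exposure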
hERG protect: shields human hERG channel from block by proarrhythmic agents | CHO-hERG, FluxOR thallium flux, dofetilide IC70 present | activation (rescue from dofetilide block), less the hit threshold, % at 10 µM | 310,000 compounds, 0.51% hits | AID 1511;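 active = activation above the mean of controls blocked by dofetilide plus 5 SD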;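 note: thallium influx through hERG after potassium depolarization seen as dye fluorescence rise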
KCNK9 inh: human KCNK9 channel inhibition; HEK293 KCNK9, FluxOR thallium flux fluorescence; stronger effect = lower value; AID 488922; 310,000 compounds, 1.2% hits; B-score at 10 µM;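 active = ratio B-score over 3 SD below the library mean, with starting fluorescence within 5 SD of its mean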;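 note: negative B-score means less thallium flux so channel inhibition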
KCNQ1 inh valid: confirmation of human KCNQ1 potassium channel inhibitors; shares compounds with KCNQ1 block; KCNQ1 cell line, FluxOR thallium flux fluorescence; inhibition, % at 10 µM; 1,600 compounds, 93% hits; AID 588353;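 active = primary screen active, with duplicate mean exceeding buffer control mean plus 3 SD of buffer wells, cut at about 28% in these data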
CHO KCNQ1 ctr: activity in parental CHO cells lacking KCNQ1; fluorescence ratio (Tl flux) at 10 µM; parental CHO-K1, FluxOR thallium flux fluorescence ratio; stronger effect = lower value; zero means no signal rise above baseline; shares compounds with KCNQ1 block; 1,600 compounds, 21% hits;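 active = mean of duplicate thallium-flux fluorescence ratios in parental host cells more than 5 SD below the buffer control mean, cut at about 0.38 in these data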;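 note: ratio is peak minus minimum fluorescence divided by baseline fluorescence; actives read low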
KCNQ1 APC inh: human KCNQ1 inhibition validated by electrophysiology | shares compounds with KCNQ1 block | KCNQ1-CHO cells, automated patch clamp current | calls only at 10 µM | 490 compounds, 20% hits;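 active = KCNQ1 current drop exceeding 3 SD of negative control wells, seen in both duplicate runs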;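 note: steady state current during a 2 s step from -80 to +40 mV; negative values mean current inhibition and positive values mean potentiation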
KCNQ2 inh: KCNQ1 inhibitor that also blocks rat KCNQ2 channel. shares compounds with KCNQ1 block. AID 651746. inhibition, % at 10 µM. 1,600 compounds, 71% hits. KCNQ2 cells, FluxOR thallium flux fluorescence;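 active = mean percent inhibition of the KCNQ2 thallium signal more than 5 SD above the buffer-only control wells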;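 note: KCNQ2 expressed in CHO cells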
KCNQ1-KCNE1 inh: selectivity of KCNQ1 inhibitors: inhibition of human KCNQ1/KCNE1 channel; shares compounds with KCNQ1 block; KCNQ1/KCNE1 cells, FluxOR thallium flux fluorescence; 1,600 compounds, 77% hits; inhibition, % at 10 µM;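 active = mean percent inhibition of duplicate wells above the buffer-only control mean plus 3 SD of those controls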
Each line names hits and unclear results; the compound was inactive in the other large screens (follow-up assays come after a bar, where shown). Only some compounds are listed: those with a hit (about 3.7% of all), similar ones and a draw of the others.

Cc1cc(OCc2cc(C(=O)N3CCC(Oc4cccnc4)CC3)no2)cc(C)c1Cl	KCNQ1 block 13 | KCNQ1 inh valid 148 | CHO KCNQ1 ctr 0.37 | KCNQ2 inh 124% | KCNQ1-KCNE1 inh active
Cc1cc(C)n(CC(=O)Nc2ccc3c(c2)OCO3)c(=O)c1C#N	none
Cc1nccc(-c2cccc(NC(=O)Nc3ccc(Cl)cc3)c2)n1	KCNQ1 block 8 | KCNQ1 inh valid 92 | CHO KCNQ1 ctr inactive | KCNQ1 APC inh inactive | KCNQ2 inh 67% | KCNQ1-KCNE1 inh 72%
CCOc1ccc(-n2c(=S)sc3c(=O)[nH]c(SCC(=O)C(C)(C)C)nc32)cc1	KCNQ1 block 6 | KCNQ1 inh valid 92 | CHO KCNQ1 ctr inactive | KCNQ1 APC inh active | KCNQ2 inh inactive | KCNQ1-KCNE1 inh 60%
CCCc1ccc(C(C)NC(=S)NC2CCCCC2)cc1 (centres undefined)	KCNQ1 block 6 | KCNQ1 inh valid 46 | CHO KCNQ1 ctr inactive | KCNQ2 inh inactive | KCNQ1-KCNE1 inh inactive
COc1ccc(NC2CCCN(C(=O)c3ccc(C(C)=O)s3)C2)cc1 (centres undefined)	none
COc1ccc(-c2oc(NC(C)=O)c(C#N)c2-c2ccc(OC)cc2)cc1	none
S=C(Nc1ccccc1)Nc1cccc(Br)c1	KCNQ1 block 8 | KCNQ1 inh valid 60 | CHO KCNQ1 ctr inactive | KCNQ2 inh inactive | KCNQ1-KCNE1 inh 60%
COc1ccc(C2CC(O)(c3ccccc3)Oc3cc(OC)c(OC)c(OC)c32)cc1 (centres undefined)	none
N#Cc1c(-c2ccccc2)nc(SCC(=O)NC2CCCCC2)[nH]c1=O	none
COc1ccc(Nc2nc(N3CCCCC3)c3ccccc3n2)cc1	KCNQ1 block 14 | KCNQ1 inh valid 139 | CHO KCNQ1 ctr inactive | KCNQ1 APC inh inactive | KCNQ2 inh 103% | KCNQ1-KCNE1 inh 122%
O=C(O)c1ccccc1C(=O)c1cccc2c(Br)cccc12	none (no result: KCNQ1 act, Kir21 inh, KCNQ1 block, hERG protect, KCNK9 inh)
CC(=O)c1cccc(NC(=O)c2ccc3c(c2)CCN3S(=O)(=O)c2ccccc2)c1	KCNQ1 block 6 | KCNQ1 inh valid 65 | CHO KCNQ1 ctr inactive | KCNQ2 inh inactive | KCNQ1-KCNE1 inh 78%
CN(C)C(=N)c1n[nH]nc1SCc1ccc(Cl)c(Cl)c1	none
O=C1NC[C@H](c2ccccc2)N(CCC23CC4CC(CC(C4)C2)C3)C1=O	none
O=C(C1CCC1)N1CCN(c2ccnc3cc(Cl)ccc23)CC1	none
CN(C)S(=O)(=O)c1ccc(Cl)c(NC(=O)COC(=O)c2cc(-c3ccccc3)nc3ccccc23)c1	KCNQ1 block 6 | KCNQ1 inh valid 60 | CHO KCNQ1 ctr inactive | KCNQ2 inh 74% | KCNQ1-KCNE1 inh 74%
Fc1ccccc1CSc1nncn1NC/C=C/c1ccccc1	none
COc1cccc(OCc2cc(C(=O)N3CCC(c4ccncc4)CC3)no2)c1	KCNQ1 block 8 | KCNQ1 inh valid 111 | CHO KCNQ1 ctr inactive | KCNQ1 APC inh inactive | KCNQ2 inh 135% | KCNQ1-KCNE1 inh 98%
COCCn1c(N)c(N(Cc2ccccc2)C(=O)C2=COCCO2)c(=O)[nH]c1=O	none
CN(C)CCNC(=S)NC1CCCCC1	none
COC(=O)C1=NN(C(=O)c2ccccc2)C(O)(c2ccc([N+](=O)[O-])cc2)C1 (centres undefined)	none
O=C(Nc1ccccc1F)Nc1cccc2ccc(O)cc12	KCNQ1 block 9 | KCNQ1 inh valid 80 | CHO KCNQ1 ctr inactive | KCNQ2 inh 64% | KCNQ1-KCNE1 inh inactive
Cc1ccc(-c2nc3ccccc3nc2-c2ccccc2)cc1	KCNQ1 block 15 | KCNQ1 inh valid 88 | CHO KCNQ1 ctr inactive | KCNQ1 APC inh active | KCNQ2 inh 108% | KCNQ1-KCNE1 inh 152%
CC(=O)c1c(N2CCOCC2)nc2ccc(Br)cc2c1-c1ccccc1	KCNQ1 block 10 | KCNQ1 inh valid 100 | CHO KCNQ1 ctr inactive | KCNQ1 APC inh inactive | KCNQ2 inh 119% | KCNQ1-KCNE1 inh 101%
COc1ccccc1-c1nc(C#N)c(N2CCCCCC2)o1	none
CC1CCCCC1NC(=O)c1cc2c(=O)n3ccccc3nc2n1C (centres undefined)	none
CCN1/C(=C\c2ccc3cc(C)ccc3[n+]2CC)Sc2cc(C)c(C)cc21	KCNQ1 block 17 | KCNQ1 inh valid 170 | CHO KCNQ1 ctr 0.26 | KCNQ2 inh inactive | KCNQ1-KCNE1 inh inactive
CC1CC(C)CN(CC(=O)N2CCCc3c2c(=O)oc2ccc(OCc4ccccc4)cc32)C1 (centres undefined)	KCNQ1 block 9 | KCNQ1 inh valid 110 | CHO KCNQ1 ctr inactive | KCNQ2 inh 100% | KCNQ1-KCNE1 inh 151%
COc1cc(OC)cc(C(=O)Nc2nc(CC(=O)NCCc3ccccc3)cs2)c1	KCNQ1 block 15 | KCNQ1 inh valid 48 | CHO KCNQ1 ctr inactive | KCNQ2 inh 111% | KCNQ1-KCNE1 inh 103%
FC(F)(F)c1cccc(NC(=S)NCC2COc3ccccc3O2)c1 (centres undefined)	KCNQ1 block 7 | KCNQ1 inh valid 58 | CHO KCNQ1 ctr inactive | KCNQ2 inh 65% | KCNQ1-KCNE1 inh 44%
CCC(=O)c1ccc(OCC(=O)OCC(=O)N2CCc3ccccc32)cc1	none
Cc1nc(SCC(=O)Nc2ccc(CN3CCCC3)cc2)c2c(C)c(C)sc2n1	none (no result: KCNQ1 act, Kir21 inh, KCNQ1 block, hERG protect, KCNK9 inh)
O=C(NCC1CCCO1)c1ccc(NS(=O)(=O)c2cccs2)cc1 (centres undefined)	none
CCC(C)NC(=O)CCc1c(C)nc2nc(-c3cc(OC)cc(OC)c3)nn2c1C (centres undefined)	KCNQ1 block 8 | KCNQ1 inh valid active | CHO KCNQ1 ctr inactive | KCNQ1 APC inh inactive | KCNQ2 inh inactive | KCNQ1-KCNE1 inh inactive
O=C(COC(=O)c1ccccc1Cc1ccccc1)Nc1ccc(SC(F)F)cc1	KCNQ1 block 7 | KCNQ1 inh valid 86 | CHO KCNQ1 ctr inactive | KCNQ2 inh 128% | KCNQ1-KCNE1 inh 101%
CC(=O)c1ccc(OCc2cc(C(=O)N3CCC(c4ccncc4)CC3)no2)cc1	none
COCc1cc(Sc2ccc(Cl)cc2)nc(-c2ccccc2)n1	KCNQ1 block 6 | KCNQ1 inh valid 77 | CHO KCNQ1 ctr inactive | KCNQ2 inh 91% | KCNQ1-KCNE1 inh 80%
Cn1c(N)c(C(=O)CSc2n[nH]c(N)n2)c(=O)n(C)c1=O	none (no result: KCNQ1 act, Kir21 inh, KCNQ1 block, hERG protect, KCNK9 inh)
Cc1ccc(Nc2nc3nonc3[nH]c2=O)cc1Cl	KCNQ1 block 9 | KCNQ1 inh valid 29 | CHO KCNQ1 ctr inactive | KCNQ2 inh inactive | KCNQ1-KCNE1 inh inactive

High-throughput results (PubChem BioAssay)
